SENP6 block – blocks the human protease SENP6; Q9GZR1; Recombinant SENP6 catalytic domain, aminoluciferin luminescence; inhibition, % at 10 µM; 1.8% of 330,000 active;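 active = inhibition above about 50% at the single tested dose, limit read from the data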;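 note: plate controls were DMSO wells with enzyme for no effect and DMSO wells lacking enzyme for full effect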
SENP8 block-1 – SENP8 (human) protease inhibition; Q96LD8; recombinant SENP8, Nedd8 substrate fluorescence; inhibition, % at 20 µM; 0.64% of 360,000 active; AID 602440; in the data active = inhibition mostly above about 40%, no sharp cut-off; inactive = mostly below about 27%
SENP7 block – inhibitors of human SENP7 protease; recombinant SENP7, Z-RLRGG-aminoluciferin luminescence, 40 min; inhibition, % at 5 µM; 1.5% of 330,000 active; AID 434973;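 active = inhibition above about 50% at the single test dose, limit read from the data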;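 note: plate controls were DMSO with enzyme for no effect and no enzyme buffer wells for full effect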
Target sequence (Q9BQF6 706-1050 limits assumed): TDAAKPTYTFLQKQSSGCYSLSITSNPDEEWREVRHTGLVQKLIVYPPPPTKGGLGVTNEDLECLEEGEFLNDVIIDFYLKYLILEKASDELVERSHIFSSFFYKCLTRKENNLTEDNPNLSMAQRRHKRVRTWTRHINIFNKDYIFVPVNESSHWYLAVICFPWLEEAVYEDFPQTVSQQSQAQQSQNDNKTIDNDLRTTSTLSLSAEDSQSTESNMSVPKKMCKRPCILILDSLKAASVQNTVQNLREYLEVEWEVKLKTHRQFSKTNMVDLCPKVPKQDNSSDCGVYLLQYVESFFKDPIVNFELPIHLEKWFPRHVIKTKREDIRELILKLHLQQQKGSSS
Platelet DG rel – platelet dense granule release activity | AID 1663 | 0.22% of 300,000 active | human platelet-rich plasma, SFLLRN dense granule ATP release, luminescence | inhibition, %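 (compounds screened at 7.5 µM in platelet-rich plasma)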;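 active = mean replicate score, as percent of positive control, at or above 50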
SENP1 inh – SENP1 (human) catalytic domain inhibition | Q9P0U3 | AID 624204 | inhibition, % at 10 µM | recombinant SENP1 catalytic domain, CyPet-SUMO1-YPet FRET cleavage | 0.21% of 360,000 active;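 active = inhibition at least 30% at 10 µM, raw YFP signal under a set limit, fluorescence ratio 0.5 to 1.5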;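 note: 0% = enzyme with DMSO and 100% = no enzyme wells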
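Assay system: hSENP1 catalytic domain, recombinant. Amount: SENP1 enzyme, 20 pM final. Schedule: 50 min reaction, RT, dark. Technique: FRET, CFP and YFP emission. Control set: no-enzyme wells low, DMSO-plus-enzyme wells high control.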
SENP8 block-2 – inhibitors of human SENP8 protease | inhibition, % at 10 µM | AID 2540 | 1.2% of 330,000 active | purified SENP8, Z-RLRGG-aminoluciferin cleavage, luminescence | Q96LD8; in the data active = inhibition above about 50%
Active calls of the source: *; / = not tested or not shown. Compounds with a hit are over-represented: about 2.6% of the library has one in this group of screens.

SMILES | SENP6 block | SENP8 block-1 | SENP7 block | Platelet DG rel | SENP1 inh | SENP8 block-2
C=CCc1cccc2cc(C(=O)Nc3cccc(C(=O)O)c3)c(=O)oc12 | 54.6* | / | 24.8 | 5.7 | / | 21.2
C/C(=N\NC(=O)c1cc(Cl)ccc1O)c1ccc(Br)s1 | 79.0* | -167.9 | 48.7 | -17.6 | -3.0 | 74.0*
COC1=C(N)C(=O)c2nc(-c3nc(C(=O)O)c(C)c(-c4ccc(OC)c(OC)c4O)c3N)ccc2C1=O | 80.5* | / | 66.7* | / | / | 82.1*
COC(=O)[C@]12CCCCC=C1N(Cc1cccc3ccccc13)C(=O)[C@H](CC(=O)NCc1cccc(C(F)(F)F)c1)C2 | / | 23.9 | / | / | 2.6 | /
O=c1cc(-c2ccccc2)oc2cc(O)c(O)c(O)c12 | 5.5 | 0.5 | -3.1 | / | -4.4 | 10.3
CCOc1cc(C2Nc3cccc4cccc(c34)N2)ccc1O | 31.3 | 58.9* | 2.5 | 2.0 | -25.3 | 1.7
Nc1[nH]n(-c2ccccc2)c(=O)c1N=Nc1ccc2c(c1)OCO2 | 64.5* | 52.3* | 68.7* | -0.6 | 4.9 | 51.5*
COc1ccc(OC)c(NC(=O)CS(=O)(=O)Cc2nc(-c3ccccc3C)oc2C)c1 | 1.7 | -2.7 | -4.4 | 50.8* | -2.5 | 3.6
COc1ccc(C(=O)N/N=C(\C)c2ccccn2)cc1OC | 6.0 | 2.6 | -9.7 | -11.0 | 2.0 | -10.5
COCCn1c(/C=C/c2ccccc2)nc2ccccc21 | -7.0 | -480.2 | 64.8* | 11.3 | -0.7 | 36.7
COc1cc(/C=C2\SC(=S)N(NC(=O)c3ccncc3)C2=O)ccc1O | 4.1 | 32.6 | 11.4 | 4.1 | 48.8* | 6.2
O=C(O)CCCNc1cc(N2CCN(C(=O)c3ccco3)CC2)c2noc3c2c1C(=O)c1ccccc1-3 | 38.3 | 77.1* | 14.7 | 2.6 | 83.4* | 23.7
CC1CCN(c2ccc3c(c2)S(=O)(=O)c2cccc(C(=O)NC4CCCCC4)c2C3=O)CC1 | -5.8 | 18.0 | 5.1 | / | -31.8 | -2.9
O=c1cc(COc2ncnc3c(Cl)cc(Cl)cc23)nc2sccn12 | -2.9 | -31.0 | -5.0 | 52.3* | -0.9 | -0.6
O=[N+]([O-])c1ccccc1C1Nc2cccc3cccc(c23)N1 | 20.2 | 50.6* | 2.7 | 0.1 | -8.1 | 23.5
Cc1cccc(S(=O)(=O)Nc2cccc3c2C(=O)c2ccccc2-3)c1 | 1.0 | 16.6 | -5.2 | -0.9 | 77.5 | -4.2
CN(C)c1ccc(NC(=O)CSc2nnc(-c3ccco3)c(-c3ccco3)n2)cc1 | 30.5 | 46.3* | 4.2 | -18.2 | 20.9 | 7.8
O=C(c1cc(-c2ccccc2)on1)N1CCCC1 | 16.9 | 26.1 | 46.2 | -2.5 | 1.7 | 1.4
CC1=NN(c2nc(-c3ccc(Cl)cc3)cs2)C(=O)C1 | 36.7 | 26.6 | 9.5 | -9.6 | 2.1 | -3.2
Cc1cc(N/N=C/c2cccc(Br)c2)nc2ccccc12 | 42.5 | -88.8 | 32.1 | 2.5 | -0.5 | 5.5
Oc1ccc(/C=N/N(c2ccccc2)c2ccccc2)c(O)c1O | 12.1 | 31.9* | 5.3 | 6.7 | 9.6 | 10.3
COc1nccnc1NS(=O)(=O)c1ccc(NC(=S)NC(=O)c2ccc(F)cc2)cc1 | 85.8* | 22.3 | 69.3* | 10.7 | -0.8 | 77.9*
O=C(O)c1ccccc1C(=O)Nc1ccccn1 | -16.8 | 17.9 | 0.2 | -0.3 | 1.4 | 2.2
NC(=O)c1ccsc1NC(=O)c1coc2ccccc2c1=O | 83.0* | 13.3 | 79.1* | -0.1 | 2.1 | 66.4*
C/C(=N\NC(=O)c1ccncc1)c1cccs1 | -8.1 | 8.5 | 4.4 | 6.2 | 0.9 | -3.9
O=C(O)c1cc(N2CCOCC2)nc2ccccc12 | -4.6 | -314.5 | 14.2 | 4.3 | -1.5 | -10.0
CN1C(=O)/C(=C/c2cc(N=Nc3ccccc3)ccc2O)SC1=S | 22.2 | 39.2* | 16.6 | 3.7 | 7.3 | 20.9
C/C(=N/Nc1nc(-c2ccccc2F)nc2ccccc12)c1ccccc1O | -7.1 | 23.2 | -8.5 | 2.0 | 73.9* | -3.0
COc1ccccc1N1C(=O)C(Cl)=C(Nc2ccccc2O)C1=O | / | 29.9 | / | -0.7 | 46.5* | /
